Assay results from ChEMBL document CHEMBL1132588, “Synthesis, CoMFA analysis, and receptor docking of 3,5-diacyl-2, 4-dialkylpyridine derivatives as selective A3 adenosine receptor antagonists” (J Med Chem, 1999).

Experiments:
Rattus norvegicus [1] = species on record: Rattus norvegicus; assay: Ratio of binding affinities for rat A1 receptor against human A3 receptor, [Ki(rA1) / Ki (hA3)].
Summary of the method: (§1)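 Ratio of Ki values from binding assays. For A3, [125I]AB-MECA (final 0.3 nM) bound membranes of HEK-293 cells expressing human A3 (clone HS-21a) or CHO cells expressing rat A3, in Tris/Mg2+/EDTA buffer at pH 8.0. For rat A1, [3H]R-PIA bound cerebral cortex membranes, with adenosine deaminase (3 units/mL) present, including a 30 min preincubation at 30 °C.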

[2] = target: T1, Adenosine receptor A3 (Homo sapiens) (UniProt P0DMS8); assay: (§2) Displacement of specific [125 I]AB-MECA binding at human Adenosine A3 receptor expressed in HEK cells; type: cell-based; conditions: HEK293
T1 sequence (whole entry): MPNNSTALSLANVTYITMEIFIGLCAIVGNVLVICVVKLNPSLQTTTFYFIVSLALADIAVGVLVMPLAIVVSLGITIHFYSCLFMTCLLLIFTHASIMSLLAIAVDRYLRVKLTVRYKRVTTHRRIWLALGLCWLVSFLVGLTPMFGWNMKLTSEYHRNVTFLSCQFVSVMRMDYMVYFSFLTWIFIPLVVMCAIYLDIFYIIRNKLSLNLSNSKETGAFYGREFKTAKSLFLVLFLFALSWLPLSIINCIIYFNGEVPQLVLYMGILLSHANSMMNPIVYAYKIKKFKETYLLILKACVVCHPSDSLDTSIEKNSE

[3] = target: Adenosine receptor A2a (Rattus norvegicus) (UniProt P30543); assay: Displacement of specific [3H]-CGS- 21680 binding to Adenosine A2A receptor in rat striatal membranes at 10 e-5M; type: cell membranes; conditions: Membrane
Rattus norvegicus [4] = species on record: Rattus norvegicus; assay: Ratio of the binding affinities against rat A3 receptor / rat A3 receptor, Ki(rA1) / Ki (rA3).; summary of the method: as §1
Rattus norvegicus [5] = species on record: Rattus norvegicus; assay: Ratio of the binding affinities against rat A3 receptor / human A3 receptor, Ki(rA1) / Ki (hA3).; summary of the method: as §1
[6] = target: Adenosine receptor A2a (Rattus norvegicus) (UniProt P30543); assay: (§3) Displacement of specific [3H]-CGS- 21680 binding to Adenosine A2A receptor in rat striatal membranes; type: cell membranes; conditions: Membrane
Summary of the method: (§4)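 Rat striatal membranes labelled with [3H]CGS 21680 for A2A binding. Adenosine deaminase (3 units/mL) was present during membrane preparation, during a 30 min preincubation at 30 °C, and during radioligand incubation. Competitors were dissolved in DMSO and diluted in buffer (DMSO ≤2%).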

[7] = target: T1, Adenosine receptor A3 (Homo sapiens); assay: Displacement of specific[125 I]AB-MECA binding at human Adenosine A3 receptor expressed in HEK cells at 10 e-4M; type: cell-based; conditions: HEK293
Adenosine receptor A1 [8] = target: T2, Adenosine receptor A1 (Rattus norvegicus, UniProt P25099); assay: Displacement of specific [3H]-CGS- 21680R-PIA binding to Adenosine A1 receptor in rat brain membranes.; type: cell membranes; conditions: in the assay text read “[3H]R-PIA” for “[3H]-CGS- 21680R-PIA”
T2 sequence (P25099 whole entry): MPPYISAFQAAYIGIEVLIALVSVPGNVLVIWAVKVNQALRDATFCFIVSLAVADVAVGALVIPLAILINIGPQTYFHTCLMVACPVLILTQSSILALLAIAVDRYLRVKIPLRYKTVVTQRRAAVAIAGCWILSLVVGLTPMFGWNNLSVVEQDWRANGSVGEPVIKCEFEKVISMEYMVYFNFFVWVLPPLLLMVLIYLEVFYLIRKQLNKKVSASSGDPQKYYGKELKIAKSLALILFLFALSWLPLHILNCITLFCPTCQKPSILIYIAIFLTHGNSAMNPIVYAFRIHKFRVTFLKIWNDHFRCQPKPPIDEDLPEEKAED
Summary of the method: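 A1 binding used [3H]R-PIA on rat cerebral cortex membranes. Adenosine deaminase (3 units/mL) was included in membrane preparation, in a 30 min preincubation at 30 °C, and throughout radioligand incubation. Competitors were DMSO stocks diluted in buffer, with DMSO never above 2%.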

[9] = target: Adenosine receptor A2a (Rattus norvegicus) (UniProt P30543); assay: as §3; type: cell membranes; parameters: concentration or dose not given beside the values; conditions: Membrane, concentration not given here; summary of the method: as §4
Adenosine receptor A3 [10] = target: T3, Adenosine receptor A3 (Homo sapiens, UniProt P0DMS8); assay: as §2; type: cell-based, HEK293
T3 sequence (P0DMS8 whole entry): T1 sequence (whole entry)
Summary of the method: (§5)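 Membranes from HEK-293 cells stably expressing human A3 receptor (clone HS-21a), or from CHO cells stably expressing rat A3 receptor (rat: n = 3-5), in 50 mM Tris, 10 mM Mg2+, 1 mM EDTA, pH 8.0. Membranes at 0.3 mg protein/mL with [125I]AB-MECA at 0.3 nM final. Nonspecific binding defined with R-PIA. Competitors were dissolved in DMSO (≤2% final) and tested at ≥5 concentrations spanning 3 log units. Bound ligand was separated by GF/B filtration with three buffer rinses; Ki was derived.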

Adenosine receptor A1 [11] = target: T2, Adenosine receptor A1; assay: Displacement of specific [3H]R-PIA binding to Adenosine A1 receptor in rat brain membranes.
[12] = target: T4, Adenosine receptor A3 (Rattus norvegicus) (UniProt P28647); assay: (§6) Displacement of specific [125I]AB-MECA binding at rat Adenosine A3 receptor stably expressed in CHO cells; type: cell-based
T4 sequence (whole entry): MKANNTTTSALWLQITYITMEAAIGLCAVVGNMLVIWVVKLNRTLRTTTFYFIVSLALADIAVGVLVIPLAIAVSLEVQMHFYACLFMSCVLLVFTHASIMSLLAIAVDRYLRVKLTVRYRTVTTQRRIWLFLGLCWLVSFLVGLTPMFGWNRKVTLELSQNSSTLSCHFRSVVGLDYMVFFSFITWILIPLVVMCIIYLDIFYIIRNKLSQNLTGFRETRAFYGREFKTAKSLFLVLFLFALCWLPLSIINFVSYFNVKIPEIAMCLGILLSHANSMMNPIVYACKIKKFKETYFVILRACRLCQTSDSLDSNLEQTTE
Summary of the method: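 Membranes from CHO cells stably expressing rat A3 receptor (0.3 mg protein/mL) were incubated with [125I]AB-MECA (final 0.3 nM) and test compound in 50 mM Tris, 10 mM Mg2+, 1 mM EDTA, pH 8.0. Compounds were dissolved in DMSO, with DMSO never exceeding 2%. At least five competitor concentrations spanning 3 orders of magnitude were tested. Nonspecific binding was defined with R-PIA. Bound ligand was collected by filtration over GF/B filters; n = 3-5.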

[13] = target: T1, Adenosine receptor A3 (Homo sapiens); assay: as §2; type: cell-based; conditions: HEK293; concentration not given here; summary of the method: as §5
Adenosine receptor A2a = Adenosine receptor A2a (Rattus norvegicus, UniProt P30543); assay: Inhibition of [3H]-CGS- 21680 binding to Adenosine A2A receptor in rat striatal membranes.; type: cell membranes, Membrane
Adenosine receptor A3 [14] = target: T5, Adenosine receptor A3 (Rattus norvegicus, UniProt P28647); assay: as §6; type: cell-based
T5 sequence (P28647 whole entry): T4 sequence (whole entry)

[15] = target: Adenosine receptor A2a (Rattus norvegicus) (UniProt P30543); assay: Displacement of specific [3H]-CGS- 21680 binding to Adenosine A2A receptor in rat striatal membranes at 10 e-4M; type: cell membranes; conditions: Membrane

Adenosine receptor A2a (Rattus norvegicus), sequence (P30543 whole entry): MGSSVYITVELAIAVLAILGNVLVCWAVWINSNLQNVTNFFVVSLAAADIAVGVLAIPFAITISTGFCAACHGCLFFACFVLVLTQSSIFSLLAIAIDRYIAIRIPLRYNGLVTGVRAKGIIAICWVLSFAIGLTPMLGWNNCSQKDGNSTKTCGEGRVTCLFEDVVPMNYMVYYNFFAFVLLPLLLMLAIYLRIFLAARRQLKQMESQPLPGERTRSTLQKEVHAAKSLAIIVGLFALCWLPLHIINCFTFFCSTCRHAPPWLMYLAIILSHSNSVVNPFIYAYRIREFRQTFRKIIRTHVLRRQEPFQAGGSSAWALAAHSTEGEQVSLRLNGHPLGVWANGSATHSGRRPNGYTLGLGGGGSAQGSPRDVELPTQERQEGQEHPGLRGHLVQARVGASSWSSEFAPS
Adenosine receptor A2a, sequence (P30543 whole entry): as above

Ratio (Rattus norvegicus [1]) | pKi [2] | Ratio (Rattus norvegicus [4]) | Ratio (Rattus norvegicus [5]) | Ki (Adenosine receptor A1 [8]) [µM] | Ki (Adenosine receptor A3 [10]) [µM] | Ki (Adenosine receptor A1 [11]) [µM] | Compound | further results
820 | 8.08 | 42 | 22 | – | – | – | CCCOC(=O)c1c(-c2ccccc2)nc(CC)c(C(=O)SCC)c1CC | Displacement [3]: 10%
510 | 6.66 | – | – | – | 0.22 | 113 | CCCCCCSC(=O)c1c(CC)nc(-c2cccc(Cl)c2)c(C(=O)OCCC)c1CC | Displacement [15]: 10%

Further lines, the molecule ahead of its results:

Compound | Ratio (Rattus norvegicus [1]) | pKi [2] | Ratio (Rattus norvegicus [4]) | Ratio (Rattus norvegicus [5]) | Ki (Adenosine receptor A1 [8]) [µM] | Ki (Adenosine receptor A3 [10]) [µM] | Ki (Adenosine receptor A1 [11]) [µM] | further results
CCOC(=O)c1c(-c2ccccc2)nc(CC)c(C(=O)SCC)c1CCCN1C(=O)c2ccccc2C1=O | – | – | – | – | 5.24 | – | – | Displacement [6]: 10%; Displacement [7]: 28%
CCCc1c(C(=O)SCC)c(CCSC(C)=O)nc(-c2ccccc2)c1C(=O)OCC | 68 | 6.71 | – | – | – | 0.193 | 13.2 | inhibition [9]: 30%
CCCOC(=O)c1c(-c2ccccc2)nc(CCF)c(C(=O)SCC)c1CCC | – | – | 76 | < 1 | 19.8 | – | – | Ki [12]: 0.26 µM; inhibition [13]: 15%; Ki (Adenosine receptor A2a): 30.8 µM
CCCOC(=O)c1c(-c2ccccc2)nc(CC)c(C(=O)SCCCF)c1CCC | 150 | 7.08 | 81 | 1.9 | 12.6 | 0.0828 | – | Displacement [6]: < 10%; Ki (Adenosine receptor A3 [14]): 0.156 µM
CCCOC(=O)c1c(-c2ccccc2F)nc(CC)c(C(=O)SCC)c1CCC | 590 | 7.64 | – | – | – | 0.023 | 13.5 | Ki (Adenosine receptor A2a): 8.63 µM
